Many of the other results were omitted from the sample, so hits are more common in it than they were.
T cruzi growth-1: inhibitors of T. cruzi proliferation. T. cruzi beta-gal in NIH3T3, GalScreen luminescence, 90 h. inhibition, % at 8.34 µM. hit rate 5.9% among 77,000;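 active = mean inhibition above about 93%, with at least 55% of replicates each passing it, limit read from the data, passing the limit was not always enough; inconclusive = only one of those two conditions holds; inactive = neither condition holds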
IDH1 R132H inh: blocks human IDH1 R132H reductase activity | hit rate 0.18% among 70,000 | diaphorase/resazurin fluorescence, 60 min | inhibition, % at 10 µM | AID 624101 | O75874; in the data active = inhibition above about 34%; inconclusive = no clear call, values can overlap the other calls; inactive = below about 11%
KDM4C inh: blocks human GASC-1 (KDM4C) demethylase activity; Q9H3R0; GST-KDM4C 2-372, H3K9me3 peptide, LANCE TR-FRET; inhibition, % at 12.5 µM; hit rate 0.15% among 96,000; AID 720574;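 active = mean replicate inhibition above about 25%, with at least 55% of replicates also reaching it, limit read from the data, passing the limit was not always enough; inconclusive = only one of those two conditions met; inactive = neither condition met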
Target sequence (Q9H3R0 2-372 limits assumed): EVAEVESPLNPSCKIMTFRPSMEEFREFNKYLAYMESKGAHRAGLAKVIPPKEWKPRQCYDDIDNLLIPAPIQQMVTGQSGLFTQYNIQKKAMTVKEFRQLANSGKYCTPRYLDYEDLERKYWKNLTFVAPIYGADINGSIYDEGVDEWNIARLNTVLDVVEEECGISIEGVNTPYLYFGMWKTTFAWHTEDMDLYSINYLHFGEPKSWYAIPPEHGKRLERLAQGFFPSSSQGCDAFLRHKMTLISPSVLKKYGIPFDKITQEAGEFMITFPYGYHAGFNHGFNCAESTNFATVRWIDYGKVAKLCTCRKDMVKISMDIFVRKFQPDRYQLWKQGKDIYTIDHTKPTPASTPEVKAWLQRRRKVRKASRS
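Assay system: GST-GASC-1 enzyme fragment 2-372 | Amount: 10 nM enzyme | Medium: HEPES buffer, pH 7.5, plus ascorbate | Reagent: H3K9me3 peptide substrate, Fe(II), 2-oxoglutarate | Doses: Single-point compound screen | Incubation: 30 min demethylation and 1 h detection at room temperature | Measured by: LANCE TR-FRET, excitation 340 nm, emissions 618 and 671 nm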
T cruzi growth-2: Trypanosoma cruzi proliferation inhibition; shares compounds with T cruzi growth-1; T. cruzi beta-gal in NIH3T3, GalScreen luminescence, 90 h; inhibition, % at 8.35 µM; hit rate 72% among 5,600; AID 651739;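 active = mean replicate inhibition above about 95% and at least 55% of replicates individually reaching it, limit read from the data; inconclusive = only one of the two criteria is met; inactive = neither criterion is met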
T cruzi growth-3: Trypanosoma cruzi proliferation inhibition; T. cruzi beta-gal in NIH3T3, GalScreen luminescence, 90 h; shares compounds with T cruzi growth-1; inhibition, % at 2.09 µM; hit rate 21% among 5,600;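 active = mean inhibition above about 95%, with at least 55% of replicates also reaching it, limit read from the data; inconclusive = meets just one of the two conditions; inactive = meets neither condition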
NIH3T3 tox: kills mouse NIH/3T3 fibroblasts. hit rate 14% among 5,600. cytotoxicity (signal decrease), % at 8.35 µM. NIH/3T3 viability, CellTiter-Glo ATP luminescence, 90 h. shares compounds with T cruzi growth-1;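 active = mean signal decrease across replicates above about 35% based on untreated-well scatter, with enough replicates individually passing, limit read from the data; inconclusive = no rule stated though some were filed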
NIH3T3 tox 2: NIH/3T3 (mouse) viability loss; shares compounds with T cruzi growth-1; NIH/3T3 viability, CellTiter-Glo ATP luminescence, 90 h; inhibition, % at 24.9 µM; hit rate 56% among 5,600;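 active = mean loss of cell viability signal at or above a set limit, and enough replicates individually reaching it; inconclusive = meets only the mean limit or only the replicate share; inactive = meets neither condition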
Numbers stand for hits; n = inactive; u = inconclusive; x = no result given.

SMILES	T cruzi growth-1	IDH1 R132H inh	KDM4C inh	T cruzi growth-2	T cruzi growth-3	NIH3T3 tox	NIH3T3 tox 2
COCC#Cc1cnc2c(c1)C(=O)N([C@@H](C)CO)C[C@@H](C)[C@H](CN(C)C(=O)C1CC1)O2	112	x	n	n	n	n	u
COc1cccc(C#Cc2ccc3c(c2)O[C@@H](CN(C)C(C)=O)[C@H](C)CN([C@H](C)CO)S3(=O)=O)c1	n	n	n	x	x	x	x
COc1c(CO)c(O)cc2c1C(=O)c1ccccc1C2=O	x	n	x	x	x	x	x
COc1ccccc1S(=O)(=O)N(C)C[C@H]1Oc2cc(/C=C/c3ccccc3)ccc2S(=O)(=O)N([C@@H](C)CO)C[C@H]1C	129	n	n	101	u	40	34
O=C(CCCN1C(=O)c2cccc3cccc(c23)C1=O)Nc1ccccc1C(F)(F)F	x	n	x	x	x	x	x
CCOc1cc(C)c(S(=O)(=O)NCc2cccnc2)cc1C	x	n	x	x	x	x	x
C[C@H]1CN([C@@H](C)CO)S(=O)(=O)c2ccc(-c3ccccc3)cc2O[C@H]1CN(C)Cc1cccnc1	n	x	n	x	x	x	x
COc1ccc(OC)c(S(=O)(=O)N2CCC(C(=O)Nc3ccccc3F)CC2)c1	x	n	x	x	x	x	x
Cc1c(NC(=O)COc2ccc(Br)cc2)cccc1C(=O)O	x	n	x	x	x	x	x
COc1ccc(S(=O)(=O)N(C)C[C@H]2OCCCC[C@H](C)Oc3ccc(NS(=O)(=O)c4ccc(F)cc4)cc3C(=O)N([C@H](C)CO)C[C@@H]2C)cc1	n	n	n	x	x	x	x
C[C@@H]1CN([C@@H](C)CO)C(=O)c2cc(NC(=O)Cc3ccccc3)ccc2O[C@H]1CN(C)CC1CCCCC1	u	x	n	n	n	n	n
C[C@@H]1CN([C@H](C)CO)C(=O)c2cc(NC(=O)Nc3ccc(C(F)(F)F)cc3)ccc2O[C@@H](C)CCCCO[C@@H]1CN(C)Cc1ccc2c(c1)OCO2	u	x	n	n	120.0	u	102.4
C[C@H]1CCCCO[C@H](CN(C)Cc2ccc3c(c2)OCO3)[C@@H](C)CN([C@@H](C)CO)C(=O)c2cc(NC(=O)NC3CCCCC3)ccc2O1	100	x	n	108	n	n	102
CCCNC(=O)N1[C@H](C#N)[C@@H](c2ccc(C3=CCCCC3)cc2)[C@@H]1CO	103	x	n	105	n	n	n
C[C@@H]1CCCCO[C@@H](CN(C)Cc2ccc(C(=O)O)cc2)[C@H](C)CN([C@H](C)CO)C(=O)c2cc(NC(=O)Nc3cccc4ccccc34)ccc2O1	n	n	n	x	x	x	x
C[C@H](CO)N1C[C@H](C)[C@H](CN(C)C(=O)c2ccccc2)Oc2cc(-c3cccc(C#N)c3)ccc2S1(=O)=O	n	n	n	x	x	x	x
Cc1ccc(-c2ccc3c(c2)O[C@@H](CN(C)Cc2cccnc2)[C@@H](C)CN([C@@H](C)CO)S3(=O)=O)cc1	101.6	n	n	n	n	52.3	93.8
C[C@H](CO)N1C[C@H](C)[C@H](CN(C)C(=O)NC2CCCCC2)Oc2ncc(C#Cc3ccccc3)cc2C1=O	98	n	x	106	n	41	58
COc1cccc(NC(=O)N2[C@H](CO)[C@H](c3ccccc3)[C@@H]2CNC(C)C)c1	115	x	n	n	n	n	n
C[C@@H]1CCCCO[C@H](CN(C)C(=O)c2ccncc2)[C@@H](C)CN([C@@H](C)CO)C(=O)c2cc(NC(=O)c3ccncc3)ccc2O1	101.0	n	n	n	n	n	n
O=C(O)CC(C(=O)Nc1ccc(Cl)cc1)N1CCCCC1 (stereo not given)	x	n	x	x	x	x	x
COc1ccc(-c2ccc([C@H]3[C@H](CO)N4CCCCN(C(=O)c5ccc6c(c5)OCO6)C[C@@H]34)cc2)cc1	111	x	n	100	n	n	90
C[C@@H]1CN([C@H](C)CO)S(=O)(=O)c2ccc(/C=C/c3ccccc3)cc2O[C@H]1CN(C)C	n	n	n	x	x	x	x
O=C(COc1cccc2ccccc12)Nc1cc(C(=O)O)cc(C(=O)O)c1	x	n	x	x	x	x	x
COc1ccc(Cl)cc1NC(=O)CN(Cc1ccccc1)S(C)(=O)=O	x	n	x	x	x	x	x
SMILES	T cruzi growth-1	IDH1 R132H inh	KDM4C inh	T cruzi growth-2	T cruzi growth-3	NIH3T3 tox	NIH3T3 tox 2
C=C1CCC2(C(=O)OC3OC(CO)C(O)C(O)C3O)CCC3(C)C(=CCC4C5(C)CC(O)C(OC6OCC(O)C(O)C6OC6OC(CO)C(O)C(O)C6O)C(C)(CO)C5CCC43C)C2C1 (stereo not given)	x	n	x	x	x	x	x
COc1cccc(OCC(=O)Nc2ccc(Cl)cc2C(=O)O)c1	x	n	x	x	x	x	x
CC(=O)O[C@]1(C(C)=O)CC[C@H]2[C@@H]3C=C(Cl)C4=CC(=O)C5CC5[C@]4(C)[C@H]3CC[C@@]21C (stereo not given in full)	x	n	x	x	x	x	x
CC(C)c1ccc(NC(=O)CSCc2csc3ccccc23)cc1	x	n	x	x	x	x	x
CC(=O)N1CCCCN2[C@@H](CO)[C@H](c3ccc(-c4ccc(C)cc4)cc3)[C@@H]2C1	120	x	n	n	n	u	76
CC(C)NC[C@@H]1[C@H](c2ccc(C3=CCCCC3)cc2)[C@H](CO)N1C(=O)NC(C)C	121	x	n	106	98	n	105
CN1c2ccc(-c3cccc(F)c3)cc2[C@H]2[C@H](CCN2C(=O)C2CCC2)[C@H]1CO	x	x	n	x	x	x	x
O=C(CSc1nnnn1-c1cccc(C(=O)O)c1)Nc1ccccc1F	x	n	x	x	x	x	x
O=C(COc1cccc([N+](=O)[O-])c1)Nc1cccc(I)c1	x	n	x	x	x	x	x
Cc1ccc(NC(=O)C(C)NS(=O)(=O)c2ccc(F)cc2)c(C)c1 (stereo not given)	x	n	x	x	x	x	x
COc1ccc(NC(=O)Nc2ccc3c(c2)[C@@H]2C[C@H](CC(=O)NCc4ccc5c(c4)OCO5)O[C@H](CO)[C@@H]2O3)cc1	102	n	n	n	n	n	n
O=C(NCc1ccccn1)c1nn2c(C(F)(F)F)cc(-c3ccccc3)nc2c1Cl	x	n	x	x	x	x	x
Cc1ccc(S(=O)(=O)Nc2ccc3c(c2)C(=O)N([C@H](C)CO)C[C@@H](C)[C@H](CN(C)S(=O)(=O)c2ccc(Cl)cc2)OCCCC[C@H](C)O3)cc1	x	n	n	x	x	x	x

Screens (PubChem BioAssay)
